Experimental data: ChEMBL document CHEMBL1135410, “Adenine nucleotide analogues locked in a Northern methanocarba conformation: enhanced stability and potency as P2Y(1) receptor agonists” (J Med Chem, 2002)
The source made the active and inactive calls. The calls are words filed in the database; no cut-off is given here.

Key:
[1] = biological target: P2Y purinoceptor 1 (Meleagris gallopavo) (UniProt P49652); assay: Agonist activity by measuring Purinoceptor P2Y1-promoted phospholipase C activity in turkey erythrocyte membranes; No effect as either agonist or antagonist at 10 uM; type: functional, cell membranes
P2Y purinoceptor 1 (Meleagris gallopavo), sequence (P49652 whole entry): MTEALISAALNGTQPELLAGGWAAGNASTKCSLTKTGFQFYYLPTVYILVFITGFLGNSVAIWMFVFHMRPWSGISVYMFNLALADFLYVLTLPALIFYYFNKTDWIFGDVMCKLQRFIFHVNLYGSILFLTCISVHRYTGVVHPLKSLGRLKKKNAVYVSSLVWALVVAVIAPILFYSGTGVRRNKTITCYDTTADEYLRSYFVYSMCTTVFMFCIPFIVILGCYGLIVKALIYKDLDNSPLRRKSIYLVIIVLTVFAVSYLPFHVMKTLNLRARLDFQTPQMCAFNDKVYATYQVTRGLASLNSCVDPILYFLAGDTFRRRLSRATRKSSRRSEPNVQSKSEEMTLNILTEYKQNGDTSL
Procedure, shortened: (§1)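 Turkey erythrocytes labelled 18–24 h at 37 °C with 2-[3H]myo-inositol in inositol-free DMEM. Ghosts (about 175 μg protein) incubated 5 min at 30 °C in pH 7.0 Hepes/KCl buffer with EGTA, CaCl2 and MgSO4, plus 1 μM GTPγS and the agonist. Total [3H]inositol phosphates separated by anion exchange. EC50 from four-parameter logistic fit, at least three experiments.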

[2] = biological target: T1, P2Y purinoceptor 11 (Homo sapiens) (UniProt Q96G91); assay: Agonist activity by measuring inositol phosphate accumulation in 1321N1 human astrocytoma cells stably expressing human P2Y purinoceptor 11; No effect as either agonist or antagonist at 10 uM; type: functional
T1 sequence (whole entry): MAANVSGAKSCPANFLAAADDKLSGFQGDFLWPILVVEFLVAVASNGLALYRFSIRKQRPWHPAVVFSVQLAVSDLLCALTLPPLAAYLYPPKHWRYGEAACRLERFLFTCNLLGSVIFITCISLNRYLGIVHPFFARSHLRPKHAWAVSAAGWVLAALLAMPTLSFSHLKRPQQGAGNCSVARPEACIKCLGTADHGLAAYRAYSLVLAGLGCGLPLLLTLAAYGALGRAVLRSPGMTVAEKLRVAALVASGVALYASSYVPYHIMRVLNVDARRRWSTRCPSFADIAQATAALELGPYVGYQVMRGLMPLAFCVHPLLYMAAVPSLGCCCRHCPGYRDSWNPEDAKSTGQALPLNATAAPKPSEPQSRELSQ
Procedure, shortened: (§2)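 Inositol phosphate accumulation measured in 1321N1 human astrocytoma cells stably expressing human P2Y1, P2Y2, P2Y4 or P2Y11 receptor. Full concentration–effect curves, repeated in at least three separate experiments run in duplicate or triplicate. EC50 from four-parameter logistic fit. Relative efficacy (%) taken against a maximal effective concentration of UTP or UDP in the same experiment.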

[3] = biological target: P2Y purinoceptor 4 (Homo sapiens) (UniProt P51582); assay: Agonist activity by measuring inositol phosphate accumulation in 1321N1 human astrocytoma cells stably expressing human P2Y purinoceptor 4; No effect as either agonist or antagonist at 10 uM; type: functional; procedure, shortened: as §2
P2Y purinoceptor 4 (Homo sapiens), sequence (P51582 whole entry): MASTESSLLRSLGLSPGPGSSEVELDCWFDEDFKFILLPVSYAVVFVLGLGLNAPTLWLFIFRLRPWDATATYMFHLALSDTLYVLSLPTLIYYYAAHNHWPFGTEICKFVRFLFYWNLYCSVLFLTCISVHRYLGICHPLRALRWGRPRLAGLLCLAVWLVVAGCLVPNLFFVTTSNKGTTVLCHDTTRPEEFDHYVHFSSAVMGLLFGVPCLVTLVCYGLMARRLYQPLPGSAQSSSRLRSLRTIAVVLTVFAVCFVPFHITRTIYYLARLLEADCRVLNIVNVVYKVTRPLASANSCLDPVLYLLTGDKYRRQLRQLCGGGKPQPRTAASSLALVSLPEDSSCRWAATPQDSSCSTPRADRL

[4] = biological target: T2, P2Y purinoceptor 2 (Homo sapiens, UniProt P41231); assay: Agonist activity by measuring inositol phosphate accumulation in 1321N1 human astrocytoma cells stably expressing human P2Y purinoceptor 2r; No effect as either agonist or antagonist at 10 uM; type: functional; procedure, shortened: as §2
T2 sequence (P41231 whole entry): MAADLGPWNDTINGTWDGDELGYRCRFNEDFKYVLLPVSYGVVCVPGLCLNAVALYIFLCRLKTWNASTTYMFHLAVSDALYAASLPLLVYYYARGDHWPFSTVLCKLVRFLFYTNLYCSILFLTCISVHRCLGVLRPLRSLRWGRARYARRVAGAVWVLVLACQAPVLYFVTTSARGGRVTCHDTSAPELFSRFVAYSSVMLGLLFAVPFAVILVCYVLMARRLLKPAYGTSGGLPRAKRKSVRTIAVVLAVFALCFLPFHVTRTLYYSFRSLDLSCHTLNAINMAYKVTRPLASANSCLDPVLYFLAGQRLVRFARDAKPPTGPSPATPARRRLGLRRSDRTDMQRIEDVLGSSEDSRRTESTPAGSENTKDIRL

[5] = biological target: T3, P2Y purinoceptor 1 (Homo sapiens, UniProt P47900); assay: Accumulation of inositol phosphate in 1321N1 astrocytoma cells expressing human P2Y1 purinoceptor; type: cell-based; procedure, shortened: as §2
T3 sequence (P47900 whole entry): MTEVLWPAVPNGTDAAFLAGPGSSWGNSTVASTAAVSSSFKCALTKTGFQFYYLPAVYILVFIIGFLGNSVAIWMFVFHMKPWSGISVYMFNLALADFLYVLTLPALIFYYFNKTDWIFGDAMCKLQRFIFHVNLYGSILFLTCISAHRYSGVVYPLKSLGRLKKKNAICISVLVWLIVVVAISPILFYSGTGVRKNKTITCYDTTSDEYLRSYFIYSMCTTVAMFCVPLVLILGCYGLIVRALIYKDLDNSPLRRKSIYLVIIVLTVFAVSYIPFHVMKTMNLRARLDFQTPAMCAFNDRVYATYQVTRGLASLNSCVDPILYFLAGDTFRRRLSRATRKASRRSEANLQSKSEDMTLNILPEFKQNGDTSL

[6] = biological target: T2, P2Y purinoceptor 2; assay: Agonist activity by measuring inositol phosphate accumulation in 1321N1 human astrocytoma cells stably expressing human P2Y purinoceptor 2; type: functional; procedure, shortened: as §2
[7] = biological target: P2Y purinoceptor 1 (Meleagris gallopavo, UniProt P49652); assay: Activation of Purinoceptor P2Y1-mediated phospholipase C in turkey erythrocyte membranes; type: cell membranes
P2Y purinoceptor 1 (Meleagris gallopavo, UniProt P49652), sequence (P49652 whole entry): as the sequence (P49652 whole entry) above
Procedure, shortened: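 Turkey erythrocytes labelled 18–24 h at 37 °C with 2-[3H]myo-inositol in inositol-free DMEM. Total [3H]inositol phosphates separated by anion exchange. EC50 from four-parameter logistic fit, at least three experiments.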

[8] = biological target: T1, P2Y purinoceptor 11 (Homo sapiens); assay: Agonist activity by measuring inositol phosphate accumulation in 1321N1 human astrocytoma cells stably expressing human P2Y purinoceptor 11; type: functional; procedure, shortened: as §2
[9] = biological target: P2Y purinoceptor 4 (Homo sapiens) (UniProt P51582); assay: Agonist activity by measuring inositol phosphate accumulation in 1321N1 human astrocytoma cells stably expressing human P2Y purinoceptor 4; type: functional; procedure, shortened: as §2
[10] = biological target: T4, Ectonucleoside triphosphate diphosphohydrolase 1 (Rattus norvegicus) (UniProt P97687); assay: Hydrolysis rate as substrate of rat Ectonucleoside triphosphate diphosphohydrolase 1 (NTPDase 1) (Ecto-apyrase); design: scale not given: the % may be the effect or the level left
T4 sequence (whole entry): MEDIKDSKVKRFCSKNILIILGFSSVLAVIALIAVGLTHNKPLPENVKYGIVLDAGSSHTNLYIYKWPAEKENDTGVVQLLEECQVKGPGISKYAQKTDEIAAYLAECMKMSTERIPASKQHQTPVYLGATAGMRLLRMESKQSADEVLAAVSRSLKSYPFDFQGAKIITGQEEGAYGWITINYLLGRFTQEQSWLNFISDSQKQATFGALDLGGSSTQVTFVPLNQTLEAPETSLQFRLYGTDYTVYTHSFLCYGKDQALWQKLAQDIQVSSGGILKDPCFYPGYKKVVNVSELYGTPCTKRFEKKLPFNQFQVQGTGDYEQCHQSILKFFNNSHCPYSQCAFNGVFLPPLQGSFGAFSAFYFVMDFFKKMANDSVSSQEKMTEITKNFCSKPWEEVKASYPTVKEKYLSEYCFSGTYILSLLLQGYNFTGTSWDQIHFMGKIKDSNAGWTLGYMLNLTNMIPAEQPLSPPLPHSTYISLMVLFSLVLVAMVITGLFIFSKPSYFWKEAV
Procedure, shortened: (§3)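 Intact CHO cells stably expressing rat NTPDase1 or NTPDase2, seeded 24 h before assay. Incubated at 37 °C in Hepes-buffered saline, pH 7.4, with nucleotide substrate. Supernatant aliquots taken over time and analysed by HPLC at 260 nm. Rate expressed relative to ATP (100%). Nontransfected CHO cells served as control. Two experiments, each in duplicate.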

[11] = biological target: T5, Ectonucleoside triphosphate diphosphohydrolase 2 (Rattus norvegicus) (UniProt O35795); assay: Hydrolysis rate as substrate of rat Ectonucleoside triphosphate diphosphohydrolase 2 (NTPDase 2) (Ecto-apyrase); design: scale not given: the % may be the effect or the level left; procedure, shortened: as §3
T5 sequence (whole entry): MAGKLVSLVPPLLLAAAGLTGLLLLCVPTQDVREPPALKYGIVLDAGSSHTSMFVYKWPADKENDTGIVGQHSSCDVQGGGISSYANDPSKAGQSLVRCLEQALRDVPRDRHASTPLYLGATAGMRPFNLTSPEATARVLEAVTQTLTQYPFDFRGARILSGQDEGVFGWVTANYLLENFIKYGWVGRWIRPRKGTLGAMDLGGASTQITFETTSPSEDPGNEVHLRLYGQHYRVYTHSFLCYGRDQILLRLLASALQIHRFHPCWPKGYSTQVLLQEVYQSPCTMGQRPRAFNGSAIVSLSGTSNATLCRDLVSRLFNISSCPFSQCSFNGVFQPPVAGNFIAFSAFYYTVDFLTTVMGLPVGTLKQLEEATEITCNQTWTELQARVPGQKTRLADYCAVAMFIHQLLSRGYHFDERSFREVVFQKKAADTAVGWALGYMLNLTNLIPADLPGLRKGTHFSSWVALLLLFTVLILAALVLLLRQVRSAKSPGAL

[12] = biological target: T3, P2Y purinoceptor 1; assay: Agonist activity by measuring inositol phosphate accumulation in 1321N1 human astrocytoma cells stably expressing human P2Y purinoceptor 1; No effect as either agonist or antagonist at 10 uM; type: functional; procedure, shortened: as §2
[13] = biological target: P2Y purinoceptor 1 (Meleagris gallopavo) (UniProt P49652); assay: Agonist activity by measuring Purinoceptor P2Y1-promoted phospholipase C activity in turkey erythrocyte membranes; type: functional, cell membranes; procedure, shortened: as §1
[14] = organism: Rattus norvegicus; assay: Hydrolysis rate of compound as substrate of purified recombinant rat Ecto-5'-nucleotidase; type: functional; design: scale not given: the % may be the effect or the level left
Procedure, shortened: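 Purified baculovirus-expressed rat ecto-5′-nucleotidase (0.5 μg) incubated 10 min at 37 °C with 100 μM (final) substrate in Tris-buffered saline containing 0.4 mM MgCl2, pH 7.4. Reaction stopped with 5% TCA. Released inorganic phosphate measured by the Lanzetta method. Activity expressed relative to AMP (100%). Two experiments, each in duplicate.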

[15] = biological target: T2, P2Y purinoceptor 2; assay: Agonist activity by measuring inositol phosphate accumulation in 1321N1 human astrocytoma cells stably expressing human P2Y purinoceptor 2; No effect as either agonist or antagonist at 10 uM; type: functional

CNC(=O)[C@@]12C[C@@H]1[C@@H](n1cnc3c(NC)nc(Cl)nc31)[C@H](O)[C@@H]2O
NE [1]: inactive

CSc1nc(N)c2ncn([C@@H]3O[C@H](COP(=O)(O)OP(=O)(O)O)[C@@H](O)[C@H]3O)c2n1
NE [2]: inactive | NE [3]: inactive | NE [4]: inactive

Nc1nc(Cl)nc2c1ncn2[C@@H]1O[C@H](COP(=O)(O)OP(=O)(O)OP(=O)(O)O)[C@@H](O)[C@H]1O
EC50 [5]: 770 nM | EC50 [6]: 2300 nM | EC50 [7]: 720 nM

Nc1ncnc2c1ncn2C1C(O)C(O)C2(COP(=O)(O)OP(=O)(O)OP(=O)(O)O)CC12 (stereo unspecified)
% of maximal effect [8]: 35% | % of maximal effect [9]: 32% | Activity [10]: 52% | EC50 [6]: 91 nM | Activity [11]: 4% | EC50 [7]: 14 nM

C[S+]([O-])c1nc(N)c2ncn(C3O[C@H](COP(=O)(O)O)[C@@H](O)[C@H]3O)c2n1 (stereo partly specified)
NE [1]: inactive | NE [12]: inactive

Nc1ncnc2c1ncn2[C@@H]1O[C@H](COP(=O)(O)OP(=O)(O)OP(=O)(O)O)[C@@H](O)[C@H]1O [ADENOSINE TRIPHOSPHATE]
NE [3]: inactive | Activity [10]: 100% | EC50 [6]: 85 nM | Activity [11]: 100%

Nc1ncnc2c1ncn2C12CC1C(COP(=O)(O)OP(=O)(O)OP(=O)(O)O)C(O)C2O (stereo unspecified)
Activity [10]: 57% | Activity [11]: 34%

CSc1nc(N)c2ncn([C@@H]3O[C@H](COP(=O)(O)O)[C@@H](O)[C@H]3O)c2n1
NE [12]: inactive | % of maximal effect [13]: 15% | NE [2]: inactive

Nc1ncnc2c1ncn2[C@@]12C[C@@H]1[C@H](COP(=O)(O)O)[C@H](O)[C@@H]2O
Activity [14]: 0%

Nc1nc(Cl)nc2c1ncn2C1C(O)C(O)[C@@]2(COP(=O)(O)OP(=O)(O)OP(=O)(O)O)C[C@@H]12 (stereo partly specified)
EC50 [5]: 7 nM | EC50 [6]: 1900 nM | EC50 [7]: 3 nM

Nc1ncnc2c1ncn2[C@@H]1O[C@H](COP(=O)(O)OP(=O)(O)CP(=O)(O)O)[C@@H](O)[C@H]1O
NE [15]: inactive | NE [1]: inactive | NE [12]: inactive
